Measurements as given in ChEMBL document CHEMBL5724801, “EUbOPEN Chemogenomics Library - Multiplex” (2024).
“And” between values parts separate entries of the source, which are not always exact repeats. Equal values may be shown once.

Tested on: Fibroblast
Assay: Multiplex assay against human fibroblast
Type: toxicity, cell-based
Procedure, shortened: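 At seeding, live cells were stained with Hoechst33342, BioTracker Green Microtubule Cytoskeleton Dye, MitoTracker Red and Annexin V Alexa Fluor 680. After compound addition they were imaged on a CQ1 microscope at 37°C and 5% CO2, and CellPathfinder machine-learning gating sorted them into Hoechst high-intensity objects or normal cells, with normal cells further split into healthy, pyknosed or fragmented nuclei and pyknosed cells into mitotic or apoptotic. Tubulin, mitochondrial-mass and membrane-permeability phenotypes are given as per cents of cells with healthy nuclei.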

[1] = 12 h, 1 µM, compound concentration 1 uM
[2] = 12 h, 10 µM, compound concentration 10 uM
[3] = 24 h, 1 µM, compound concentration 1 uM
[4] = 24 h, 10 µM, compound concentration 10 uM
[5] = 48 h, 1 µM, compound concentration 1 uM
[6] = 48 h, 10 µM, compound concentration 10 uM

N[C@@]1(C(=O)O)CO[C@H]2[C@H](C(=O)O)[C@H]21 [LY-379268]
Population Apoptotic (%) [1]: 22% and 44%
Population Fragmented Nuclei (%) [1]: 17% and 33%
Population Healthy Nuclei (%) [1]: 70% and 43%
Population Hoechst High Intensity Objects (%) [1]: 1% and 10%
Population Membrane Permeable-Phenotype (%) [1]: 0% and 5%
Population Mitochondria Different-Phenotype (%) [1]: 2% and 1%
Population Mitotic Cells (%) [1]: 77% and 55%
Population Normal (%) [1]: 98% and 89%
Population Pyknosed Nuclei (%) [1]: 11% and 22%
Population Tubulin-Different-Phenotype (%) [1]: 25% and 45%
Total Cell Count [1]: 156 and 145
Population Apoptotic (%) [2]: 29% and 21%
Population Fragmented Nuclei (%) [2]: 15%
Population Healthy Nuclei (%) [2]: 69% and 51%
Population Hoechst High Intensity Objects (%) [2]: 3%
Population Membrane Permeable-Phenotype (%) [2]: 0% and 4%
Population Mitochondria Different-Phenotype (%) [2]: 3% and 1%
Population Mitotic Cells (%) [2]: 70% and 78%
Population Normal (%) [2]: 96%
Population Pyknosed Nuclei (%) [2]: 14% and 33%
Population Tubulin-Different-Phenotype (%) [2]: 19% and 47%
Total Cell Count [2]: 187 and 128
Population Apoptotic (%) [3]: 36% and 47%
Population Fragmented Nuclei (%) [3]: 16% and 40%
Population Healthy Nuclei (%) [3]: 70% and 41%
Population Hoechst High Intensity Objects (%) [3]: 0% and 10%
Population Membrane Permeable-Phenotype (%) [3]: 0% and 4%
Population Mitochondria Different-Phenotype (%) [3]: 5% and 10%
Population Mitotic Cells (%) [3]: 63% and 52%
Population Normal (%) [3]: 99% and 89%
Population Pyknosed Nuclei (%) [3]: 12% and 18%
Population Tubulin-Different-Phenotype (%) [3]: 23% and 60%
Total Cell Count [3]: 152 and 125
Population Apoptotic (%) [4]: 66% and 22%
Population Fragmented Nuclei (%) [4]: 14% and 17%
Population Healthy Nuclei (%) [4]: 75% and 53%
Population Hoechst High Intensity Objects (%) [4]: 5% and 6%
Population Membrane Permeable-Phenotype (%) [4]: 0% and 2%
Population Mitochondria Different-Phenotype (%) [4]: 3% and 0%
Population Mitotic Cells (%) [4]: 33% and 77%
Population Normal (%) [4]: 94% and 93%
Population Pyknosed Nuclei (%) [4]: 10% and 28%
Population Tubulin-Different-Phenotype (%) [4]: 19% and 44%
Total Cell Count [4]: 189 and 133
Population Apoptotic (%) [5]: 76% and 50%
Population Fragmented Nuclei (%) [5]: 22% and 33%
Population Healthy Nuclei (%) [5]: 68% and 55%
Population Hoechst High Intensity Objects (%) [5]: 3% and 11%
Population Membrane Permeable-Phenotype (%) [5]: 0% and 4%
Population Mitochondria Different-Phenotype (%) [5]: 5% and 7%
Population Mitotic Cells (%) [5]: 23% and 50%
Population Normal (%) [5]: 96% and 88%
Population Pyknosed Nuclei (%) [5]: 8% and 11%
Population Tubulin-Different-Phenotype (%) [5]: 26% and 59%
Total Cell Count [5]: 156 and 136
Population Apoptotic (%) [6]: 62% and 42%
Population Fragmented Nuclei (%) [6]: 14% and 27%
Population Healthy Nuclei (%) [6]: 72% and 56%
Population Hoechst High Intensity Objects (%) [6]: 1% and 7%
Population Membrane Permeable-Phenotype (%) [6]: 0% and 10%
Population Mitochondria Different-Phenotype (%) [6]: 0% and 5%
Population Mitotic Cells (%) [6]: 37% and 57%
Population Normal (%) [6]: 98% and 92%
Population Pyknosed Nuclei (%) [6]: 13% and 16%
Population Tubulin-Different-Phenotype (%) [6]: 19% and 47%
Total Cell Count [6]: 179 and 140

CN1CCN2c3ccccc3Cc3ccccc3C2C1.Cl (stereo not given) [MIANSERIN HYDROCHLORIDE]
Population Apoptotic (%) [1]: 55% and 38%
Population Fragmented Nuclei (%) [1]: 28% and 27%
Population Healthy Nuclei (%) [1]: 56% and 50%
Population Hoechst High Intensity Objects (%) [1]: 2% and 4%
Population Mitochondria Different-Phenotype (%) [1]: 0% and 5%
Population Mitotic Cells (%) [1]: 45% and 61%
Population Normal (%) [1]: 97% and 95%
Population Pyknosed Nuclei (%) [1]: 14% and 22%
Population Tubulin-Different-Phenotype (%) [1]: 31% and 56%
Total Cell Count [1]: 138 and 119
Population Apoptotic (%) [2]: 55% and 33%
Population Fragmented Nuclei (%) [2]: 15% and 24%
Population Healthy Nuclei (%) [2]: 68% and 48%
Population Hoechst High Intensity Objects (%) [2]: 5% and 6%
Population Membrane Permeable-Phenotype (%) [2]: 1% and 3%
Population Mitochondria Different-Phenotype (%) [2]: 3% and 7%
Population Mitotic Cells (%) [2]: 44% and 66%
Population Normal (%) [2]: 94% and 93%
Population Pyknosed Nuclei (%) [2]: 15% and 27%
Population Tubulin-Different-Phenotype (%) [2]: 14% and 40%
Total Cell Count [2]: 126 and 116
Population Apoptotic (%) [3]: 52% and 36%
Population Fragmented Nuclei (%) [3]: 32% and 30%
Population Healthy Nuclei (%) [3]: 55% and 50%
Population Hoechst High Intensity Objects (%) [3]: 2% and 3%
Population Membrane Permeable-Phenotype (%) [3]: 0% and 6%
Population Mitochondria Different-Phenotype (%) [3]: 2% and 1%
Population Mitotic Cells (%) [3]: 47% and 63%
Population Normal (%) [3]: 97% and 96%
Population Pyknosed Nuclei (%) [3]: 12% and 19%
Population Tubulin-Different-Phenotype (%) [3]: 29% and 53%
Total Cell Count [3]: 143 and 119
Population Apoptotic (%) [4]: 61% and 48%
Population Fragmented Nuclei (%) [4]: 14% and 31%
Population Healthy Nuclei (%) [4]: 73% and 47%
Population Hoechst High Intensity Objects (%) [4]: 5% and 4%
Population Membrane Permeable-Phenotype (%) [4]: 0% and 10%
Population Mitochondria Different-Phenotype (%) [4]: 1% and 5%
Population Mitotic Cells (%) [4]: 38% and 52%
Population Normal (%) [4]: 95%
Population Pyknosed Nuclei (%) [4]: 11% and 20%
Total Cell Count [4]: 120 and 127
Population Apoptotic (%) [5]: 78% and 46%
Population Fragmented Nuclei (%) [5]: 35% and 36%
Population Healthy Nuclei (%) [5]: 55% and 51%
Population Hoechst High Intensity Objects (%) [5]: 2% and 3%
Population Membrane Permeable-Phenotype (%) [5]: 0% and 3%
Population Mitochondria Different-Phenotype (%) [5]: 2% and 10%
Population Mitotic Cells (%) [5]: 21% and 53%
Population Normal (%) [5]: 97% and 96%
Population Pyknosed Nuclei (%) [5]: 9% and 11%
Population Tubulin-Different-Phenotype (%) [5]: 35% and 50%
Total Cell Count [5]: 151 and 116
Population Apoptotic (%) [6]: 57% and 38%
Population Fragmented Nuclei (%) [6]: 15% and 29%
Population Healthy Nuclei (%) [6]: 71% and 55%
Population Hoechst High Intensity Objects (%) [6]: 5% and 3%
Population Membrane Permeable-Phenotype (%) [6]: 0% and 10%
Population Mitochondria Different-Phenotype (%) [6]: 2% and 1%
Population Mitotic Cells (%) [6]: 42% and 61%
Population Normal (%) [6]: 94% and 96%
Population Pyknosed Nuclei (%) [6]: 12% and 14%
Population Tubulin-Different-Phenotype (%) [6]: 16% and 37%
Total Cell Count [6]: 115 and 125
